Data on 9 molecules can be found in ChEMBL document CHEMBL1150790, “Biochemical characterization of PER-2 and genetic environment of blaPER-2” (Antimicrob Agents Chemother, 2007).

≈ marks a conversion by molar mass, not a printed value. A value given as a limit tells only on which side of the number the result lay.

The MIC is the lowest concentration that inhibits growth of the organism. In general, Ki refers to a dissociation constant, usually derived from enzyme kinetics or from competition with a known ligand. The term Km denotes the concentration of substrate that gives half-maximal velocity. A word on the kcat/Km: it is the turnover number divided by the Michaelis constant.

One experiment deals with Citrobacter freundii. As to the kind of experiment: Antimicrobial activity against Citrobacter freundii 33587 isolate by agar dilution method. The format is functional. The method, boiled down:
(§1)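 MICs were determined by agar dilution following CLSI guidelines, with inoculum applied by a Steers multipoint inoculator.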
Background: In agar dilution, organisms are placed on agar that contains the substance at set levels.

In experiment [1] the test system is Escherichia coli. As to the kind of experiment: Antimicrobial activity against Escherichia coli CAG12177 by agar dilution method. The format is functional. The method, boiled down: as §1
The subject of experiment [2] is Escherichia coli. As to the kind of experiment: Antimicrobial activity against Escherichia coli 33587-TC9 by agar dilution method. The experiment is classed as functional. The method, boiled down:
as §1

Experiment [3] addresses T1, PER-2 beta-lactamase (Citrobacter freundii) (UniProt A2RP81).
T1 sequence (whole entry): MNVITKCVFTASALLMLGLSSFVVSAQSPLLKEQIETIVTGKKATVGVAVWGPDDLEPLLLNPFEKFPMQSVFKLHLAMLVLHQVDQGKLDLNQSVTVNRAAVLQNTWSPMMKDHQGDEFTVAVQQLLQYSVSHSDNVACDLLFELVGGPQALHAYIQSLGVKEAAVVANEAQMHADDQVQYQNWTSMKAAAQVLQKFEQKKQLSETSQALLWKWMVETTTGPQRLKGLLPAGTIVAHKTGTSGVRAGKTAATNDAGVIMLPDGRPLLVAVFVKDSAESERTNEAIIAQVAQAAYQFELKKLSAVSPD
Kind of experiment: Ratio of Kcat to Km of Citrobacter freundii PER2 beta lactamase relative to cephalothin. The essentials: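 Purified recombinant PER-2 (E. coli BL21(DE3) expression, Q-Sepharose purification) was assayed spectrophotometrically at 30°C in 500 μl. kcat and Km came from initial steady-state rates.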

In a further experiment the target is T2, PER-2 beta-lactamase (Citrobacter freundii, UniProt A2RP81).
T2 sequence (A2RP81 whole entry): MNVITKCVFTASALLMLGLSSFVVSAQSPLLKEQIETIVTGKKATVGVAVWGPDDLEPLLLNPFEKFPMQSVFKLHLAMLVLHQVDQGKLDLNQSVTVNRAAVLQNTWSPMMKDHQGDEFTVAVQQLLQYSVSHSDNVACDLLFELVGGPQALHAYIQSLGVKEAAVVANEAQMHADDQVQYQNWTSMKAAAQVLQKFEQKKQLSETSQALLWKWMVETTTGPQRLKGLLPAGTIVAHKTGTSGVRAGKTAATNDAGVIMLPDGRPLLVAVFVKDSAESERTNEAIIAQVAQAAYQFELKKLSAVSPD
Kind of experiment: Inhibition of Citrobacter freundii PER2 beta lactamase. The method, boiled down:
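Purified recombinant PER-2 was incubated with the drug plus 100 μM nitrocefin as reporter substrate in 500 μl at 30°C. Residual enzyme activity was read spectrophotometrically. Apparent Km values were derived as competitive inhibitor constants (Ki).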

In experiment [4] the test system is Alcaligenes faecalis. As to the kind of experiment: Activity of Alcaligenes faecalis PER2 beta lactamase. The essentials:
(§2)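 Purified recombinant PER-2 (expressed in E. coli BL21(DE3) from pET28a(+), IPTG-induced, Q-Sepharose purified). β-Lactam hydrolysis was followed spectrophotometrically at 30°C. For good substrates, Km and kcat came from initial rates. […] For poor substrates, kcat came from complete hydrolysis time courses.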

For experiment [5], the system named is Alcaligenes faecalis. Kind of experiment: Ratio of Kcat to Km of Alcaligenes faecalis PER2 beta lactamase. The essentials:
as §2

In the case of `CC1(C)S[C@@H]2[C@H](NC(=O)[C@H](N)c3ccccc3)C(=O)N2[C@H]1C(=O)O` [AMPICILLIN], the results for the MIC against Citrobacter freundii, in the experiment with Escherichia coli [1] and against Escherichia coli [2] were above 512 µg/mL, 0.25 µg/mL (≈ 0.715 µM) and above 512 µg/mL, respectively. Moreover, the Activity in experiment [3] amounted to 49%.

Consider `CCn1cc(C(=O)O)c(=O)c2ccc(C)nc21` [NALIDIXIC ACID], for which the minimal inhibitory concentration (MIC) against Citrobacter freundii is 2 µg/mL (≈ 8.61 µM); in the experiment with Escherichia coli [1] it was above 128 µg/mL; against Escherichia coli [2], above 128 µg/mL.

As to `CO[C@@]1(NC(=O)Cc2cccs2)C(=O)N2C(C(=O)O)=C(COC(N)=O)CS[C@@H]21` [CEFOXITIN], the minimum inhibitory concentration (MIC) against Citrobacter freundii was 1 µg/mL (≈ 2.34 µM); against Escherichia coli [1], at most 0.063 µg/mL; in the experiment on Escherichia coli [2], 0.125 µg/mL (≈ 0.292 µM). The molecule further registered a Ki at PER-2 beta-lactamase of 140 nM. Besides, the Activity in experiment [3] came out at 18%.

`CCN1CCN(C(=O)N[C@@H](C(=O)N[C@@H]2C(=O)N3C(C(=O)O)=C(CSc4nnnn4C)CS[C@H]23)c2ccc(O)cc2)C(=O)C1=O`: the Activity in experiment [3] was determined as 15%.

Regarding `CN(C)[C@@H]1C(O)=C(C(N)=O)C(=O)[C@@]2(O)C(O)=C3C(=O)c4c(O)cccc4[C@@](C)(O)[C@H]3C[C@@H]12` [TETRACYCLINE], the figures for the MIC against Citrobacter freundii, in the experiment on Escherichia coli [1] and in the experiment on Escherichia coli [2] were 0.5 µg/mL (≈ 1.13 µM), 32 µg/mL (≈ 72 µM) and 32 µg/mL (≈ 72 µM), respectively.

As to `NC[C@H]1O[C@H](O[C@H]2[C@H](O)[C@@H](O[C@H]3O[C@H](CO)[C@@H](O)[C@H](N)[C@H]3O)[C@H](N)C[C@@H]2N)[C@H](O)[C@@H](O)[C@@H]1O` [KANAMYCIN], the MIC against Citrobacter freundii is above 128 µg/mL; in the experiment with Escherichia coli [1] it was at most 0.25 µg/mL; with Escherichia coli [2], above 128 µg/mL.

Regarding `CC(C)(O/N=C(\C(=O)N[C@@H]1C(=O)N2C(C(=O)[O-])=C(C[n+]3ccccc3)CS[C@H]12)c1csc(N)n1)C(=O)O` [CEFTAZIDIME], the MIC with Citrobacter freundii is 128 µg/mL (≈ 234 µM); in the experiment on Escherichia coli [1] it was at most 0.063 µg/mL; against Escherichia coli [2], above 128 µg/mL. The Km with Alcaligenes faecalis [4] is 806 µM. The kcat/Km in the experiment with Alcaligenes faecalis [5] was found to be 30000 M⁻¹ s⁻¹. Moreover, the Activity in experiment [3] was found to be 64%.

Turning to `CC1(C)S[C@@H]2[C@H](NC(=O)Cc3ccccc3)C(=O)N2[C@H]1C(=O)O`, the Activity in experiment [3] was 18%.

Regarding `C[C@@H](O)[C@H]1C(=O)N2C(C(=O)O)=C(SCCNC=N)C[C@H]12` [IMIPENEM ANHYDROUS], the MIC in the experiment with Citrobacter freundii was 0.063 µg/mL (≈ 0.21 µM); against Escherichia coli [1], at most 0.063 µg/mL; against Escherichia coli [2] it was 0.125 µg/mL (≈ 0.418 µM). Further, the Ki on PER-2 beta-lactamase worked out at 60 nM.
